PAFAH2 inh: PAFAH2 enzyme inhibitors, primary screen, biochemical, fluorescence polarization, human. Platelet-activating factor acetylhydrolase 2, cytoplasmic (Homo sapiens), Q99487. recombinant PAFAH2, FP-rhodamine activity probe. inhibition, % at 3.39 µM. hit rate 0.99% among 340,000. AID 492956, 2010;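 active = inhibition above the mean over all tested compounds plus 3 SD, cut at about 30% in these data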;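 also: inhibitors block probe labeling of enzyme so polarization drops; 0% = enzyme with DMSO and 100% = wells lacking PAFAH2 protein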
mABHD4 FP: ABHD4 inhibitors, primary screen, biochemical, fluorescence polarization, mouse; inhibition, % at 8.92 µM; purified mABHD4, FP-Rh probe fluorescence polarization; hit rate 0.54% among 370,000; (Lyso)-N-acylphosphatidylethanolamine lipase (Mus musculus), Q8VD66;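 active = inhibition exceeding the mean over every tested compound plus 3 SD, cut at about 30% in these data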;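 also: 0% = plate median of compound wells and 100% = S159A mutant with DMSO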
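System: mouse ABHD4 enzyme, wild type / Medium: HEPES pH 7.0, NaCl, Pluronic buffer / Reagent: FP-Rh activity-based fluorescent probe / Control set: S159A mutant high control, sample median low control / Detection: fluorescence polarization with parallel and perpendicular emission, 525/598 nm / Schedule: 45 min + 60 min at 25 °C / Compound dosing: 8.92 µM, single dose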
PAFAH1B3 FP inh: PAFAH1B3 enzyme inhibitors, primary screen, biochemical, fluorescence polarization, human | Platelet-activating factor acetylhydrolase IB subunit alpha1 (Homo sapiens), Q15102 | recombinant PAFAH1B3, FP-rhodamine probe | inhibition, % at 3.39 µM | hit rate 0.28% among 340,000;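 active = inhibition above the screen-wide average of all tested compounds plus 3 SD, cut at about 25% in these data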;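 also: 0% = enzyme with DMSO only and 100% = wells lacking PAFAH1B3 protein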
Target sequence (Q15102 whole entry, looked up): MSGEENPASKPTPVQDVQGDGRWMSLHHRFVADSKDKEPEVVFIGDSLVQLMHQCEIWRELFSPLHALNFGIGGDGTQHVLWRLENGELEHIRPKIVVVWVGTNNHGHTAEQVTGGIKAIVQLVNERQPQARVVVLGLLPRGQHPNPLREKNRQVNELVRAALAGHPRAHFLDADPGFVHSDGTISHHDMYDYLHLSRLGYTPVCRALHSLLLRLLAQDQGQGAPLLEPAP
PAFAH1B2 inh: PAFAH1B2 enzyme inhibitors, primary screen, biochemical, fluorescence polarization, human; recombinant PAFAH1B2, FP-rhodamine activity probe; hit rate 1.2% among 340,000; inhibition, % at 3.39 µM; AID 492953, 2010;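 active = inhibition above the mean of all tested compounds plus 3 SD, cut at about 24% in these data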;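 also: 0% = enzyme with DMSO and 100% = wells lacking PAFAH1B2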
Target sequence (P68402 whole entry, looked up): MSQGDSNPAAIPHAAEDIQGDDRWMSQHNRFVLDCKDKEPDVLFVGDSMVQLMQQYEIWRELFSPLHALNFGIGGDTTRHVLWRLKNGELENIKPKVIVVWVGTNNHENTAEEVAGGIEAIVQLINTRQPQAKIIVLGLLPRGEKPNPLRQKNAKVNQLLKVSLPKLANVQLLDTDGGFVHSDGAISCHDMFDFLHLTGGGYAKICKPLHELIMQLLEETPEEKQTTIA
HTRA1 inh: HTRA1 serine protease inhibitors, primary screen, biochemical, fluorescence polarization, HTS | inhibition, % at 5.96 µM | recombinant HTRA1, FP-rhodamine activity-based probe | hit rate 0.5% among 340,000 | Q92743; in the data active = inhibition above about 36%;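 also: 0% = enzyme with DMSO and 100% = wells lacking enzyme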
pPAFAH inh: pPAFAH enzyme inhibitors, primary screen, biochemical, fluorescence polarization, human; Platelet-activating factor acetylhydrolase (Homo sapiens), Q13093; recombinant pPAFAH, FP-rhodamine probe fluorescence polarization; inhibition, % at 3.39 µM; hit rate 1.5% among 330,000;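 active = inhibition above the mean inhibition across the screen plus 3 SD, cut at about 25% in these data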;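 also: inhibitors block binding of the rhodamine activity-based probe so polarization drops; 0% = enzyme with DMSO and 100% = wells lacking pPAFAH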
Numbers without * were called inactive; / = not tested or not shown. Shown are actives, neighbours in structure and some others; about 2.8% of the full set was active somewhere.

SMILES	PAFAH2 inh	mABHD4 FP	PAFAH1B3 FP inh	PAFAH1B2 inh	HTRA1 inh	pPAFAH inh
Cc1c(Cl)cccc1N/C(=N/S(=O)(=O)c1cccs1)c1ccccc1	-3.1	1.8	3.4	2.4	-12.3	5.4
O=C(COC(=O)CNC(=O)c1ccc(Cl)cc1Cl)Nc1cccc(S(=O)(=O)N2CCCC2)c1	3.9	-7.3	4.0	0.6	-3.3	29.7*
Cc1c(C#N)c(O)[nH]c(=O)c1N=Nc1ccc(Cl)c(C(=O)O)c1	-5.3	0.8	2.8	1.7	4.7	-0.1
Cn1c(=O)cc(OCCCC(=O)Nc2cc(C(F)(F)F)ccn2)c2ccccc21	/	-4.0	/	/	/	/
CCCSc1nsc(NC(=O)CCC)n1	-5.4	-5.2	-1.5	8.8	-0.9	30.9*
CC(C)CN1C(=O)[C@]2(CC(=O)N(C)C2c2ccccc2)c2cc(-n3cc(CN(C)C)nn3)ccc21 (stereo partly drawn)	/	3.5	/	/	/	/
CN(C)c1ccc(Cn2c(=O)n(Cc3ccc(C(=O)NCC4COC4)cc3)c(=O)c3ccccc32)cc1	/	5.4	/	/	/	/
CCOC(=O)c1c(N)sc2c1CCC(CC)C2 (stereo not drawn)	4.7	3.9	-1.0	2.6	1.8	25.5*
N#CC1(C#N)COC23CCCCC2C1(C#N)C(=N)O3 (stereo not drawn)	35.5*	17.5	18.2	17.8	13.3	9.1
N#Cc1c(-c2ccccc2Cl)noc1/C=C/Nc1ccc(C(=O)O)cc1	18.9	-22.5	11.4	5.7	-19.6	5.1
CN(C)c1cccc(/C=C2\CC3(OC(=O)c4ccc(F)cc4)CCCN2C3)c1 (stereo not drawn)	/	6.8	/	/	/	/
Cc1ccc(NC(=O)[C@H]2CC(=O)O[C@@H]2c2ccccc2)c(C)c1	/	-7.2	/	/	/	/
O=C(NCCc1c[nH]c2ccccc12)OCc1cn(Cc2cc(F)ccc2F)nn1	/	0.8	/	/	/	/
O=Cc1ccc(C(=O)OCC(=O)NCCC2=CCCCC2)cc1	22.9	5.4	0.9	-2.4	-9.2	7.3
CC(=O)c1cccc(NC(=O)CSc2ncc(C(=O)Nc3ccccc3)c(=O)n2C)c1	4.2	-3.6	7.2	3.1	-3.2	30.9*
COc1ccc(Nc2nnc(SC(C(=O)Nc3cc(C)ccc3C)c3ccccc3)s2)cc1 (stereo not drawn)	10.3	-2.2	3.2	-2.5	2.2	1.6
CC1(C)CC(=O)C(N=Nc2cccc(S(=O)(=O)N3CCOCC3)c2)=C(O)C1	-4.4	-9.3	-0.8	-3.1	3.7	3.1
Nc1cccc2c(O)cc(S(=O)(=O)O)cc12	66.5*	/	76.9*	70.5*	30.9	/
CN(CC(=O)Nc1ccccc1Cl)C(=O)COC(=O)c1ccc([N+](=O)[O-])s1	34.4*	-4.6	48.1*	19.2	36.0	10.2
Cc1sc2nc(COC(=O)CNC(=O)c3ccc(F)cc3Cl)[nH]c(=O)c2c1C	/	-0.7	/	/	/	/
COC(=O)[C@]12C[C@H](CC(=O)N3CCSCC3)C(=O)N(Cc3ccccc3)C1=C[C@H](COCc1ccccc1)O[C@@H]2C	/	8.2	/	/	/	/
COc1ccc(NC(=O)COC(=O)CCC2CCCCC2)cc1	32.3*	-1.1	4.4	12.2	-9.2	31.8*
Cc1ccccc1NC(=O)/C(C#N)=C\c1cccnc1	5.2	-0.9	1.2	0.5	1.7	0.4
COc1ccc(C2=NN(c3nc(-c4ccc(CNC(C)=O)cc4)cs3)C(c3ccco3)C2)cc1 (stereo not drawn)	-3.4	-14.2	-9.6	0.9	-16.0	25.4*
COc1ccc(-c2cc(C(=O)N/N=C/C(C)=C\c3ccco3)[nH]n2)cc1	/	-23.6	/	/	/	/
COc1ccc(C(=O)NC(=S)N(CCC(C)C)c2c(N)n(Cc3ccccc3)c(=O)[nH]c2=O)cc1	-1.9	7.6	4.0	2.4	-5.0	4.9
COc1ccc(NC(=O)NNC(=O)c2ccc3ccccc3c2O)cc1OC	3.6	8.7	18.8	1.9	-0.6	4.8
COCCCN(C(=S)NC(=O)c1ccc(C(C)(C)C)cc1)c1c(N)n(Cc2ccccc2)c(=O)[nH]c1=O	9.1	10.7	5.1	27.4*	-14.0	7.8
COc1ccc(Nc2nc(-c3sc(C)nc3C)cs2)c(OC)c1	8.8	12.1	-5.0	6.2	14.3	26.6*
